Data as given in ChEMBL document CHEMBL5649168, “Discovery of a selective catalytic p300/CBP inhibitor that targets lineage-specific tumours” (Nature, 2017).

Key:
[1] = target: Macrophage colony-stimulating factor 1 receptor (Homo sapiens, UniProt P07333); assay: Inhibition of CSF1R (unknown origin)
[2] = target: Dual specificity tyrosine-phosphorylation-regulated kinase 1A (Homo sapiens, UniProt Q13627); assay: Inhibition of Dyrk1A (unknown origin)
MAO-A = MAO-A (Homo sapiens, UniProt P21397); assay: Inhibition of MAO-A (unknown origin) at 10 uM by radioligand binding assay relative to control
HL-60 = assay: Antiproliferative activity against human HL-60 cells assessed as inhibition of cell viability incubated for 3 to 5 days by Celltiter-Glo luminescent assay; format: functional, cell-based
[3] = target: Serine/threonine-protein kinase 16 (Homo sapiens, UniProt O75716); assay: Inhibition of STK16 (unknown origin)
Sequence of Serine/threonine-protein kinase 16 (O75716 whole entry): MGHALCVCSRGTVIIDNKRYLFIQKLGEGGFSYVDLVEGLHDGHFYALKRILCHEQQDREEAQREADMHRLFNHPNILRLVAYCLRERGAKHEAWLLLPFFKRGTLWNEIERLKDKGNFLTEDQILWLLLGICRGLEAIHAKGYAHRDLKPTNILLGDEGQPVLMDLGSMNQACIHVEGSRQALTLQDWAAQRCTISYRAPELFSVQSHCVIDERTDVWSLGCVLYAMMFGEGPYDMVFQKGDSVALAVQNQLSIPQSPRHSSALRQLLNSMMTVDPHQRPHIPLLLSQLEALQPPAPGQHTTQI

[4] = target: cAMP-dependent protein kinase (PKA) (Homo sapiens, UniProt P22694+P17612+P22612); assay: Inhibition of PKA (unknown origin); format: protein assay
NCI-H2444 = assay: Antiproliferative activity against human NCI-H2444 cells assessed as inhibition of cell viability incubated for 3 to 5 days by Celltiter-Glo luminescent assay; format: functional, cell-based
[5] = target: Tyrosine-protein kinase SYK (Homo sapiens, UniProt P43405); assay: Inhibition of Syk (unknown origin)
[6] = target: T1, CREB-binding protein/Histone acetyltransferase p300 (Homo sapiens, UniProt Q09472+Q92793); assay: Inhibition of p300/CBP in human 22Rv1 cells assessed as reduction in H3K27Ac level incubated for 24 hrs by Hoechst 33342 staining based high content microscopy analysis; format: cell-based
T1 sequence (Q09472 whole entry, looked up): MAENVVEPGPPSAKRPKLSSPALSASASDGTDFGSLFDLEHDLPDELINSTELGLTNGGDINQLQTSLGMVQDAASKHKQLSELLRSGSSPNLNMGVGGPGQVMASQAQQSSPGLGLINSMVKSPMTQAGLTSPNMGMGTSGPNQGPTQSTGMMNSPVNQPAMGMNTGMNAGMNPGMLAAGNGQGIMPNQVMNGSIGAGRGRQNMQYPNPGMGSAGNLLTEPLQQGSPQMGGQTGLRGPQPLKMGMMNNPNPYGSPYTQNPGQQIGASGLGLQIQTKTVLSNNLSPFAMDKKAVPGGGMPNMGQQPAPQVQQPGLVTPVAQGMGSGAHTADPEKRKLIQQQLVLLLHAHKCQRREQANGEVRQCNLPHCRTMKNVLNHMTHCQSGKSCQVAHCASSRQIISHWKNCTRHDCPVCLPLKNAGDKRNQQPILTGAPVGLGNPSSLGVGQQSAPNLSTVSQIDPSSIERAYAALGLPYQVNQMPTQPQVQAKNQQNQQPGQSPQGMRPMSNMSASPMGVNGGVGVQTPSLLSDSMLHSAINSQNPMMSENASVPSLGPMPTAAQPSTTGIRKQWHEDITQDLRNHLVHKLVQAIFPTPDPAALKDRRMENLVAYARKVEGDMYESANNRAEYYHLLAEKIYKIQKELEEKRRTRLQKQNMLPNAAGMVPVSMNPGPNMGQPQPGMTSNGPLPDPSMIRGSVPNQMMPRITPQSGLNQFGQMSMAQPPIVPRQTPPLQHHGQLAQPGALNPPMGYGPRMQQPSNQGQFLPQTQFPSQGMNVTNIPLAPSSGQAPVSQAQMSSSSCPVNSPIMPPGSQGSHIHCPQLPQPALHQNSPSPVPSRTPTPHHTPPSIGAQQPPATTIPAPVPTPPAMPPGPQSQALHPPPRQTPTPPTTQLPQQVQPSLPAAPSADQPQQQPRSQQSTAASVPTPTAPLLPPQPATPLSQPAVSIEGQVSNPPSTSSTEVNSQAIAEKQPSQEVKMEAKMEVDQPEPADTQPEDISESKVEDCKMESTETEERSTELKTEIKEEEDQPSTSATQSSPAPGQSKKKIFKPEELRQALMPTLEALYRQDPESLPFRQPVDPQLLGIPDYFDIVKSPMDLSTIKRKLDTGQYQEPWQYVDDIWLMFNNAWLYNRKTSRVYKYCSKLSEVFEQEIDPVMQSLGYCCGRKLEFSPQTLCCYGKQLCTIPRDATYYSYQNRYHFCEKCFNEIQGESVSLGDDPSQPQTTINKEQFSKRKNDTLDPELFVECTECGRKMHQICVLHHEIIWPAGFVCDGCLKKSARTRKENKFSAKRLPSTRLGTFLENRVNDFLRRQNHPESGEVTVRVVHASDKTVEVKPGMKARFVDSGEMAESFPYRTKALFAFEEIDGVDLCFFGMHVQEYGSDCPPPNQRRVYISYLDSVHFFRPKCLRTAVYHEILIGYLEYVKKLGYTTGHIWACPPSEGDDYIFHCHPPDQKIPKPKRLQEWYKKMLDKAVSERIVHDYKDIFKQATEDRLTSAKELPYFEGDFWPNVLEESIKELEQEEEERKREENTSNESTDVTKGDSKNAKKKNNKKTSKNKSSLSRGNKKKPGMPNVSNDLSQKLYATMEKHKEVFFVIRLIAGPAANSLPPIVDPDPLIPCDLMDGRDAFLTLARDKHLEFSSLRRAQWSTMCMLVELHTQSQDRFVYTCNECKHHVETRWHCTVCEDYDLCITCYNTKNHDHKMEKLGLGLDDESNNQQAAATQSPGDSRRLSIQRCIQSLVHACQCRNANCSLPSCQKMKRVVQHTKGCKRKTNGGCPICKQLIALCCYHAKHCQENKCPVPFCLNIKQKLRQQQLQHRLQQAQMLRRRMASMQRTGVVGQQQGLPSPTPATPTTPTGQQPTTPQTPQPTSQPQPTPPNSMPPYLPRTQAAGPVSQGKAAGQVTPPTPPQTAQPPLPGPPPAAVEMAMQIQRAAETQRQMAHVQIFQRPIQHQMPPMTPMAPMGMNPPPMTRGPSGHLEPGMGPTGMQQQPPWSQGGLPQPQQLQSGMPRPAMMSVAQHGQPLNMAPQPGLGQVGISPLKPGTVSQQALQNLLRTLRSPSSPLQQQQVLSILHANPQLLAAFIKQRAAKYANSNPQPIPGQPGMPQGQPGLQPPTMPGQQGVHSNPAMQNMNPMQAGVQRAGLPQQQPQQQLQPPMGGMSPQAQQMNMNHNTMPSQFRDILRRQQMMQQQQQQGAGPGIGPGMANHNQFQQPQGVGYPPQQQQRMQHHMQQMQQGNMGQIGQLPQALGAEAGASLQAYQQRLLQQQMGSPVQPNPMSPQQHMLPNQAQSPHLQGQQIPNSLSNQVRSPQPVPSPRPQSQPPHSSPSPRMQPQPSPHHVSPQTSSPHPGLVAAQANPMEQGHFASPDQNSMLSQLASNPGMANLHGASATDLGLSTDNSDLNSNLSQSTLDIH
T1 sequence (Q92793 whole entry, looked up): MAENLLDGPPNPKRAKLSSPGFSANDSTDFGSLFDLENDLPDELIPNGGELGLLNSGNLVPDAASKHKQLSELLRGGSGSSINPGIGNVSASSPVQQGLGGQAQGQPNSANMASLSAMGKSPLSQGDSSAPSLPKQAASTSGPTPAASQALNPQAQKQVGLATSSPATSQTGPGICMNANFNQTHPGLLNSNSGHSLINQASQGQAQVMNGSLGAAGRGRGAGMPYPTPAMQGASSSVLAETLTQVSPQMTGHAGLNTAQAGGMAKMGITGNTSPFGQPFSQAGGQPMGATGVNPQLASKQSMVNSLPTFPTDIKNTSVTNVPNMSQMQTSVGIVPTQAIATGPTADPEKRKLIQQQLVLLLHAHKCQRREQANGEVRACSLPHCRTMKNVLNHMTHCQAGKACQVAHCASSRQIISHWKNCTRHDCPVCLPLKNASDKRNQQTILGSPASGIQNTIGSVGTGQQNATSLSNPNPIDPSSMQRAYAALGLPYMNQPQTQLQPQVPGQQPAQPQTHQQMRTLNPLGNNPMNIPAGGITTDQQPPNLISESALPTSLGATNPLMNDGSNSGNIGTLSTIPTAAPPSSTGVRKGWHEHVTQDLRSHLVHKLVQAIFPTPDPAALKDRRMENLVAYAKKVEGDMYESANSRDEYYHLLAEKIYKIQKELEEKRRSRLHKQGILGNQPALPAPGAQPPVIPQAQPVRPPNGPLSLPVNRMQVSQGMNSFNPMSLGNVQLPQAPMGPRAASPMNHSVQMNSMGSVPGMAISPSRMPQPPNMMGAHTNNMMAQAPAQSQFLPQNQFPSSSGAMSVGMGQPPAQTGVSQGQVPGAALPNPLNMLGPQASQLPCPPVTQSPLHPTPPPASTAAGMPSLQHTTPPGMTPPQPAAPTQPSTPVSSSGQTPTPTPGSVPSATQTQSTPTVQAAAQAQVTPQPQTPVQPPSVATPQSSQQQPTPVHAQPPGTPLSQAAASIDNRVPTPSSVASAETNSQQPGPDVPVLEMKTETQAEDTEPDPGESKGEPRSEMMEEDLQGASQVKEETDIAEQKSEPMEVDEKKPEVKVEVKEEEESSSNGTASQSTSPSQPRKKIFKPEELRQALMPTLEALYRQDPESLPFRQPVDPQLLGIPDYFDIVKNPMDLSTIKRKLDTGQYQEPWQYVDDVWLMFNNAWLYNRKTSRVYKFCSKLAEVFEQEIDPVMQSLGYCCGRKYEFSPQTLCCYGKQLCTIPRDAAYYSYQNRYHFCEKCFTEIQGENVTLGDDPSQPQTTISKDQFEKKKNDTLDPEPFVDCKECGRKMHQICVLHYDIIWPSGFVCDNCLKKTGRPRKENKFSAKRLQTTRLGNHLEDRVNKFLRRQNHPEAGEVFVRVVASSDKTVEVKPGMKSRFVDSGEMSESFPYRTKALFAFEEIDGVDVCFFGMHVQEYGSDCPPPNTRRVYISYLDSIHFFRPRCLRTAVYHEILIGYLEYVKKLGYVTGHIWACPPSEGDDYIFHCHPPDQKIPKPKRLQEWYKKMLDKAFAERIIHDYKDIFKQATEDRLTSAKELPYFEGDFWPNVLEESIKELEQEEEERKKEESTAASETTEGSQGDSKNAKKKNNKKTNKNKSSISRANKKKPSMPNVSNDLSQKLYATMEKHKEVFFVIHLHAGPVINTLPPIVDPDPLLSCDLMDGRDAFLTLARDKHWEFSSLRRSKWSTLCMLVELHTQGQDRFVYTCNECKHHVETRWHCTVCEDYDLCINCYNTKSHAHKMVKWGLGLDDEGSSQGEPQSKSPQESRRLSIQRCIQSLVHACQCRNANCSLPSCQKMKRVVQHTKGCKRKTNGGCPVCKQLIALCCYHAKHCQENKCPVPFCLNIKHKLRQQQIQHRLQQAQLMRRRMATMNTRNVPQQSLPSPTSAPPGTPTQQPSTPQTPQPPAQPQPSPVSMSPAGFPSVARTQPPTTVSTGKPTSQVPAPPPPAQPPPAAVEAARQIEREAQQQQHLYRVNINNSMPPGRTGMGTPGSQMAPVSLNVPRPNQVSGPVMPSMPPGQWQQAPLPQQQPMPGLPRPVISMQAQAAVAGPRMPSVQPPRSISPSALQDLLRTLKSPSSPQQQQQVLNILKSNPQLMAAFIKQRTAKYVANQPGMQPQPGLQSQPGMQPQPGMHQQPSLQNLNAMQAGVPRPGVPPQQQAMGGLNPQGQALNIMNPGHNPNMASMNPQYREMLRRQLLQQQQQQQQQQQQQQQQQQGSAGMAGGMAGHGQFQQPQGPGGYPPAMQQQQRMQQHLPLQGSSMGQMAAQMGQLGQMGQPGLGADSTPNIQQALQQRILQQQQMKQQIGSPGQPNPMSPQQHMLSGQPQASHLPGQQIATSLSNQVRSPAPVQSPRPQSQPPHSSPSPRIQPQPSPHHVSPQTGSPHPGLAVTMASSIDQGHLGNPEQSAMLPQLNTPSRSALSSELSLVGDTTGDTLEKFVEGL
Method in brief: (§1)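 Cells received an 8-point half-log dilution series from 10 µM. They were then fixed in 10% formaldehyde (10 min, RT), permeabilised with 0.1% Triton X-100 and blocked with 1% BSA for 1 h. Primary antibodies were applied overnight at 4 °C, followed by Alexa488 anti-rabbit, Alexa555 anti-mouse and Hoechst 33342 for 1 h. Fifteen fields per well were imaged and average mean intensity taken. EC50 came from a sigmoidal fit.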

[7] = target: Hepatocyte growth factor receptor (Homo sapiens, UniProt P08581); assay: Inhibition of c-MET (unknown origin)
[8] = Half life in CB17 SCID mouse xenografted with LuCaP-77 CR cell at 50 mg/kg, ip administered for 7 days; format: ADME, organism-based; conditions: in vivo, time 7 day
THP-1 = assay: Antiproliferative activity against human THP-1 cells assessed as inhibition of cell viability incubated for 3 to 5 days by Celltiter-Glo luminescent assay; format: functional, cell-based
SU-DHL-8 = assay: Antiproliferative activity against human SU-DHL-8 cells assessed as inhibition of cell viability incubated for 3 to 5 days by Celltiter-Glo luminescent assay; format: functional, cell-based
[9] = target: Ribosomal protein S6 kinase alpha-3 (Homo sapiens, UniProt P51812); assay: Inhibition of Rsk2 (unknown origin)
[10] = target: Tyrosine-protein kinase receptor TYRO3 (Homo sapiens, UniProt Q06418); assay: Inhibition of TYRO3 (unknown origin)
Hs 695T = assay: Antiproliferative activity against human Hs 695T cells assessed as inhibition of cell viability incubated for 3 to 5 days by Celltiter-Glo luminescent assay; format: functional, cell-based
[11] = Inhibition of CDK8/Cyclin C (unknown origin); design: species or system Homo sapiens
[12] = target: Serine/threonine-protein kinase PAK 4 (Homo sapiens, UniProt O96013); assay: Inhibition of PAK4KD (unknown origin)
NCI-H1836 = assay: Antiproliferative activity against human NCI-H1836 cells assessed as inhibition of cell viability incubated for 3 to 5 days by Celltiter-Glo luminescent assay; format: functional, cell-based
[13] = target: T1, CREB-binding protein/Histone acetyltransferase p300; assay: Inhibition of p300/CBP in human 22Rv1 cells assessed as reduction in H3K18Ac level incubated for 24 hrs by Hoechst 33342 staining based high content microscopy analysis; format: cell-based; method in brief: as §1
[14] = target: Serine/threonine-protein kinase 33 (Homo sapiens, UniProt Q9BYT3); assay: Inhibition of STK33 (unknown origin)
[15] = target: Proto-oncogene tyrosine-protein kinase receptor Ret (Homo sapiens, UniProt P07949); assay: Inhibition of Ret (unknown origin)
[16] = target: Bromodomain-containing protein 3 (Homo sapiens, UniProt Q15059); assay: Inhibition of BRD3 (unknown origin)
OCI-AML-5 = assay: Antiproliferative activity against human OCI-AML5 cells assessed as inhibition of cell viability incubated for 3 to 5 days by Celltiter-Glo luminescent assay; format: functional, cell-based
[17] = target: T1, CREB-binding protein/Histone acetyltransferase p300; assay: Inhibition of p300/CBP in human 22Rv1 cells assessed as reduction in H3K9Ac level incubated for 24 hrs by Hoechst 33342 staining based high content microscopy analysis; format: cell-based; method in brief: as §1
[18] = Tmax in CB17 SCID mouse xenografted with LuCaP-77 CR cell at 100 mg/kg, ip administered for 7 days; format: ADME, organism-based; conditions: in vivo, time 7 day
[19] = target: Calcium/calmodulin-dependent protein kinase kinase 2 (Homo sapiens, UniProt Q96RR4); assay: Inhibition of CAMKK2 (unknown origin)
SU-DHL10 = assay: Antiproliferative activity against human Su-DHL-10 cells assessed as inhibition of cell viability incubated for 3 to 5 days by Celltiter-Glo luminescent assay; format: functional, cell-based
SK-MEL-24 = assay: Antiproliferative activity against human SK-MEL-24 cells assessed as inhibition of cell viability incubated for 3 to 5 days by Celltiter-Glo luminescent assay; format: functional, cell-based
[20] = AUC in CB17 SCID mouse xenografted with LuCaP-77 CR cell at 200 mg/kg, ip administered for 7 days; format: ADME, organism-based; conditions: in vivo, time 7 day
HCC1187 = assay: Antiproliferative activity against human HCC1187 cells assessed as inhibition of cell viability incubated for 3 to 5 days by Celltiter-Glo luminescent assay; format: functional, cell-based
K562 = assay: Antiproliferative activity against human K562 cells assessed as inhibition of cell viability incubated for 3 to 5 days by Celltiter-Glo luminescent assay; format: functional, cell-based
[21] = target: Insulin-like growth factor 1 receptor (Homo sapiens, UniProt P08069); assay: Inhibition of IGF1R (unknown origin)
[22] = target: Epidermal growth factor receptor (Homo sapiens, UniProt P00533); assay: Inhibition of EGFR (unknown origin)
HCC4006 = assay: Antiproliferative activity against human HCC4006 cells assessed as inhibition of cell viability incubated for 3 to 5 days by Celltiter-Glo luminescent assay; format: functional, cell-based
DU-4475 = assay: Antiproliferative activity against human DU-4475 cells assessed as inhibition of cell viability incubated for 3 to 5 days by Celltiter-Glo luminescent assay; format: functional, cell-based
HCC38 = assay: Antiproliferative activity against human HCC38 cells assessed as inhibition of cell viability incubated for 3 to 5 days by Celltiter-Glo luminescent assay; format: functional, cell-based
SKM-1 = assay: Antiproliferative activity against human SKM-1 cells assessed as inhibition of cell viability incubated for 3 to 5 days by Celltiter-Glo luminescent assay; format: functional, cell-based
NU-DUL-1 = assay: Antiproliferative activity against human NU-DUL-1 cells assessed as inhibition of cell viability incubated for 3 to 5 days by Celltiter-Glo luminescent assay; format: functional, cell-based
[23] = target: Serine/threonine-protein kinase PLK3 (Homo sapiens, UniProt Q9H4B4); assay: Inhibition of Plk3 (unknown origin)

## CNC(=O)Nc1ccc2c(c1)CC[C@@]21OC(=O)N(CC(=O)N(Cc2ccc(F)cc2)[C@@H](C)C(F)(F)F)C1=O [A-485]
[1]
  IC50: > 10 µM
[2]
  IC50: > 10 µM
MAO-A
  inhibition at 10 µM: 28%
HL-60
  EC50: > 10 µM
[3]
  IC50: > 10 µM
[4]
  IC50: > 10 µM
NCI-H2444
  EC50: 5.92 µM
[5]
  IC50: > 10 µM
[6]
  INH: 0.47 µM
[7]
  IC50: > 10 µM
[8]
  half-life: 1.9 h
THP-1
  EC50: 3.51 µM
SU-DHL-8
  EC50: 0.54 µM
[9]
  IC50: > 10 µM
[10]
  IC50: > 10 µM
Hs 695T
  EC50: 3.57 µM
[11]
  IC50: > 10 µM
[12]
  IC50: > 10 µM
NCI-H1836
  EC50: > 10 µM
[13]
  INH: 3.79 µM
[14]
  IC50: > 10 µM
[15]
  IC50: > 10 µM
[16]
  IC50: > 10 µM
OCI-AML-5
  EC50: 4.86 µM
[17]
  INH: > 10 µM
[18]
  Tmax: 3 h
[19]
  IC50: > 10 µM
SU-DHL10
  EC50: 0.92 µM
SK-MEL-24
  EC50: > 10 µM
[20]
  AUC at 168 h: 2950 µg·h/mL
HCC1187
  EC50: > 10 µM
K562
  EC50: 1.27 µM
[21]
  IC50: > 10 µM
[22]
  IC50: > 10 µM
HCC4006
  EC50: 4.64 µM
DU-4475
  EC50: 0.67 µM
HCC38
  EC50: > 10 µM
SKM-1
  EC50: 1.34 µM
NU-DUL-1
  EC50: 0.48 µM
[23]
  IC50: 2.69 µM
